SUMO Mot1 rescue – inhibitors of SUMOylation pathway: yeast Mot1-301 growth rescue | S. cerevisiae Mot1-301 growth rescue, ATP luminescence, 38.5C; percent above DMSO median, 100 means doubled | growth rescue, % at 18.8 µM | AID 2716 | 1% of 320,000 active;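 active = every valid replicate shows activation above 250% relative to neutral control wells; inactive = the rest, any valid replicate at or below 250%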;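 also: OY570 slx delta 5 strain wells were the positive control but not used for scaling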
Cneo AK release – causes C. neoformans cell lysis; adenylate kinase release luminescence, 4 h; normalised: neutral wells 0, clomiphene wells 100; lysis activity, % at 15 µM; 0.2% of 360,000 active; AID 651654;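 active = mean lysis activity across replicates of at least 80%, whatever share of replicates individually reach that level; inactive = mean lysis activity below 80%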
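read-out = cell lysis signal | test system = log-phase Cryptococcus neoformans yeast cells | input = cells at 5 × 10^6 per mL | medium = fresh YPD growth medium | signal = luminescent adenylate kinase detection reagent | timing = 4 h at 37 °C static, read 1 h later | dosing = single dose | controls = Clomiphene as positive lysis control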
Efflux pump inh – blocks antifungal efflux pumps in multiplex yeast assay | S. cerevisiae Candida pump triplex, Nile Red efflux | inhibition, % at 10 µM | 0.44% of 330,000 active | AID 485275;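 active = plate passing quality check with inhibition over a set limit, or well fluorescence over plate mean plus 4 SD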;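 also: Nile Red retained in pooled yeast measured as flow cytometry median fluorescence; 0% = buffer negative control and 100% = Enniatin B positive control; higher means more Nile Red kept so more efflux inhibition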
Statin myotox sup – protects C2C12 myotubes from simvastatin toxicity; ATP luminescence, 48 h; scaled: DMSO 0, geranylgeraniol control 100; rescue of ATP level, % at 7.49 µM; 0.78% of 330,000 active; AID 602340;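 active = mean ATP rescue above about 67%, or every replicate alone reaching that limit, limit read from the data, passing the limit was not always enough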;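 also: myotubes were challenged with 10 µM simvastatin during compound exposure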
Yeast cmpd fluor – counter-screen for efflux pump inhibitors: compound fluorescence; fluorescence ratio to DMSO, % at 10 µM; S. cerevisiae AD/pABC3, flow cytometry; shares compounds with Efflux pump inh; 4% of 1,700 active;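 active = fluorescence ratio to DMSO above its plate's cutoff, the plate mean ratio plus 5 SD, cut at about 210% in these data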;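 also: unstained yeast with no Nile Red so the signal is compound autofluorescence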
CaMdr1 efflux inh – blocks the Candida albicans Mdr1 efflux pump in yeast; shares compounds with Efflux pump inh; S. cerevisiae AD/CaMDR1, Nile Red efflux, flow cytometry; inhibition, % at 10 µM; 1% of 1,700 active; in the data active = inhibition above about 26%;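 also: 0% = DMSO vehicle and 100% = reference inhibitor; higher means more Nile Red retained so more efflux inhibition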
Cdr2 pump inh – Candida Cdr2 efflux pump inhibition; shares compounds with Efflux pump inh; S. cerevisiae AD/CaCDR2, Nile Red retention, flow cytometry; Nile Red retention ratio vs DMSO, % at 10 µM; 4% of 1,700 active; in the data active = Nile Red retention ratio vs DMSO above about 190%;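 also: higher ratio means more blocking of Cdr2 efflux of the dye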
CaCdr1 efflux inh – inhibitors of Candida albicans Cdr1 efflux pump | shares compounds with Efflux pump inh | S. cerevisiae AD/CaCDR1, Nile Red efflux, flow cytometry | inhibition, % at 10 µM | 1% of 1,700 active | AID 588522;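 active = inhibition above the screen-wide mean plus twice its standard deviation, cut at about 32% in these data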
Numbers without * were called inactive; · = not tested or not shown; + = active, no number. A selection: hits, their analogues and other compounds. The true share with any hit is near 1.8%.

SMILES | SUMO Mot1 rescue | Cneo AK release | Efflux pump inh | Statin myotox sup | Yeast cmpd fluor | CaMdr1 efflux inh | Cdr2 pump inh | CaCdr1 efflux inh
CC[n+]1c(/C=C/c2ccc(N(C)C)cc2)ccc2ccccc21 | -19 | · | 11* | · | + | 16 | 121 | 9
Cn1c(=O)[nH]c(=O)c2c1nc(N1CCN(C(=O)c3ccco3)CC1)n2CCCSc1ncccn1 | · | -2 | · | -3 | · | · | · | ·
Cc1cc(C)c2nc(-n3nc(C)cc3N)cc(C)c2c1 | 9 | · | 2.0* | · | 90 | 0 | 95 | 0
COc1ccc(NC(=O)CC2C(=O)NCCN2C(=O)c2ccccc2)cc1 (centres undefined) | 10 | -1 | 0 | · | · | · | · | ·
Cc1ccc(-c2nc3s/c(=C\c4ccco4)c(=O)n3n2)cc1 | 6 | -1 | 0.8* | -6 | 97 | 0 | 97 | 0
Cc1ocnc1C(=O)Nc1ccc(Cl)cc1 | -8 | 5 | 9.8* | 3 | 101 | 0 | 106 | 0
COc1ccc(Br)cc1S(=O)(=O)Nc1ncn[nH]1 | -8 | -2 | 3 | 3 | · | · | · | ·
O=C(NCCC1=CCCCC1)C1CCC(CNc2nc(=S)[nH]c3ccccc23)CC1 (centres undefined) | -16 | -2 | 1.1* | -45 | 115 | 0 | 108 | 0
CCc1ccc2[nH]c(O)c(N=Nc3nc(-c4ccccc4)cs3)c2c1 | 278 | · | 0.9* | · | 105 | 0 | 91 | 0
CO[C@H]1CN(C)C(=O)c2ccc(NS(=O)(=O)CC(F)(F)F)cc2OC[C@H](C)NC[C@H]1C | · | 49 | · | 2 | · | · | · | ·
C[C@@H](O)C#Cc1ccc([C@H]2[C@H](CO)N3CCCCN(CC4CC4)C[C@@H]23)cc1 | · | -3 | · | 11 | · | · | · | ·
CSC1=NCCN1C(=O)COc1ccc2ccccc2c1 | 2 | -1 | 0 | 3 | · | · | · | ·
COc1ccc(CNCc2cc(C)c(OC)cc2C)c(OC)c1 | 15 | -6 | 0 | -7 | · | · | · | ·
COc1ccc(CCn2c(=N)c(C(=O)NCc3ccco3)cc3c(=O)n4ccccc4nc32)cc1 | 6 | 1 | 1.3* | -3 | 104 | 0 | 100 | 0
CN(C)c1ccc(CNc2ncnc3sccc23)cc1 | 2 | -6 | 0 | -17 | · | · | · | ·
O=C(/C=C/c1cccs1)N1CCC2(CC1)Oc1ccc(F)cc1C(=O)C21CC(c2ccccc2)=NO1 (centres undefined) | -9 | 7 | 0.6* | -13 | 108 | 0 | 95 | 0
C[C@@H]1CN([C@H](C)CO)C(=O)c2cc(-c3ccc(C#N)cc3)cnc2O[C@H]1CN(C)C(=O)Nc1ccccc1 | · | -4 | · | 25 | · | · | · | ·
COc1ccc(S(=O)(=O)N(C)C[C@H]2Oc3c(NC(=O)Nc4ccc(C(F)(F)F)cc4)cccc3C(=O)N([C@H](C)CO)C[C@@H]2C)cc1 | -10 | 1 | 34* | 7 | 104 | 0 | 114 | 0
CO[C@H]1CN(C)C(=O)c2cc(NC(=O)Nc3cc(F)ccc3F)ccc2OC[C@@H](C)N(C)C[C@H]1C | · | 0 | · | -3 | · | · | · | ·
